Experimental data from different studies.
Protocols differ between the studies behind these lines.
Read-out: cell growth or viability

| SMILES | cell line | test | setting | endpoint | value |
| --- | --- | --- | --- | --- | --- |
| COc1cc2nc(N3CCN(C(=O)c4ccco4)CC3)nc(N)c2cc1OC | CNE-2 | MTT | 48 h | IC50 | 34800 nM |
| C=CC(=O)NC1CCN(c2ncc3ncnc(Nc4ccc(Oc5ccc6c(c5)ncn6C)c(C)c4)c3n2)CC1 | EFM-192A |  |  | EC50 | 28.4 nM |
| O=C(NO)c1ccc(CNc2nc3cccc(-c4ccc5c(c4)OCO5)n3n2)cc1 | CAKI-1 | SRB |  | GI50 | 660 nM |
| C=CC(=O)N1CCN(c2nc(=O)n(-c3c(C)ccnc3C(C)C)c3nc(-c4c(O)cccc4F)c(F)cc23)[C@@H](C)C1 | SW756 | ATP luminescence |  | IC50 | 111 nM |
| Nc1ccc(/C=C/C(=O)N2CCc3c(oc4c(-c5ccc(F)cc5)cc(-c5ccc(C(=O)N6CCOCC6)nn5)cc34)C2)cn1 | ASPC1 | CCK-8 | 72 h | IC50 | 870 nM |
| C=C(F)C(=O)N1CCN(c2nc(OC[C@@H]3CCCN3C)nc3c2CCN(c2cccc4cccc(Cl)c24)C3)C[C@@H]1CC#N | ASPC1 | ATP luminescence |  | IC50 | 2010 nM |
| CC1(C)CCC2(CC1)N[C@@H](C(=O)N[C@@H]1CC[C@@H](C(N)=O)OC1)[C@H](c1ccnc(Cl)c1F)[C@]21C(=O)Nc2cc(Cl)ccc21 | SW982 | resazurin | 72 h | GI50 | 21 nM |
| Cc1cc(/C=C/C#N)cc(C)c1Nc1ccnc(Nc2ccc(C#N)cc2)n1 | CNE-2 | MTT | 48 h | IC50 | 18700 nM |
| Nc1ccc(/C=C/C(=O)NCc2cc3cc(-c4ccc(C(=O)N5CCC(F)(F)CC5)cc4)cc(-c4ccc(F)cc4)c3o2)cn1 | ASPC1 | CCK-8 | 72 h | IC50 | 440 nM |
| CCN1[C@@H](C(=O)NC23CCC(C(=O)O)(CC2)CC3)[C@H](c2cccc(Cl)c2F)[C@]2(C(=O)Nc3cc(Cl)ccc32)C12CCCCC2 | SW982 | resazurin | 72 h | GI50 | 157 nM |
